# The list is not random: actives were taken first. Their share in the collection is about 3.7%.
# GPR7 antag = human neuropeptides B/W receptor 1 antagonism; GPR7-expressing cells, fluorescence antagonist assay; actives 1.1% (n = 290,000); inhibition, % at 4.4 µM; AID 1861; P48145; in the data active means inhibition above about 16%, passing the limit was not always enough;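 further: cells stimulated with the agonist NPW; 0% = agonist with vehicle and 100% = vehicle without agonist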
# EP2 antag = inhibitors of human EP2 prostaglandin E2 receptor | P43116 | C6 glioma cells expressing human EP2, cAMP TR-FRET; cells stimulated with saturating PGE2 | inhibition, % at 25 µM | actives 0.52% (n = 260,000) | AID 1422;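 active means percent inhibition above 40 after rounding to a whole number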;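 further: rat C6 glioma host cells with rolipram phosphodiesterase inhibitor present; the protocol text gives 20 µM as final concentration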
# CHO parental Ca = signal in parental CHO cells, OX1R antagonist counter-screen; inhibition, % at 5.6 µM; AID 463079; actives 0.63% (n = 330,000); parental CHO-K1, ATP-induced calcium, Fluo-8 fluorescence;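 active means inhibition above that plate's mean sample inhibition plus 3 SD, cut at about 26% in these data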;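 further: 0% = ATP-challenged DMSO wells and 100% = DMSO wells without ATP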
#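 Material: Parental CHO cells | Reagent: ATP | Compound dosing: Single nominal dose of 5.6 µM per compound | Detection: Intracellular calcium via Fluo-8 no-wash fluorescent dye | Read-out: % inhibition of ATP-induced calcium mobilization | Benchmarks: Low control ATP plus DMSO, high control DMSO only | Replicates: Singlicate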
# OX1R antag-1 = antagonists of human orexin 1 receptor | AID 434989 | CHO/OX1R cells, Fluo-8 calcium fluorescence, orexin A | inhibition, % at 5 µM | actives 0.43% (n = 330,000) | O43613;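 active means inhibition above its plate's threshold, mean inhibition of all tested compounds on the plate plus 3 SD, cut at about 37% in these data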;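 further: 0% = orexin A challenge wells and 100% = SB-334867-A antagonist wells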
# Target sequence (O43613 whole entry, looked up): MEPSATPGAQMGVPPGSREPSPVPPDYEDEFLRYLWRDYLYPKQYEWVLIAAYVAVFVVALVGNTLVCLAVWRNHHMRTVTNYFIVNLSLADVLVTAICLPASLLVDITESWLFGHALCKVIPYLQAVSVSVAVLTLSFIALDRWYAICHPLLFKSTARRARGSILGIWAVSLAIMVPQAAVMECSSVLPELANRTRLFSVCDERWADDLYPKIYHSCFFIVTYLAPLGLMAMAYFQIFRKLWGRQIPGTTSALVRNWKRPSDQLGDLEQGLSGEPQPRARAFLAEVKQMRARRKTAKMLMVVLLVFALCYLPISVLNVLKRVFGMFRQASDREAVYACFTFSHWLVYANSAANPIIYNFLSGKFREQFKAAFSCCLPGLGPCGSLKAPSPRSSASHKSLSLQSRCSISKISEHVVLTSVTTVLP
# EP2 mod = EP2 receptor (human) modulation. P43116. EP2-expressing cells, cAMP HTRF FRET, PGE2 co-stimulation. induction, % at 25 µM. actives 0.83% (n = 260,000). AID 940;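 active means compounds whose cAMP rise, as percent of the full-agonist control response, exceeds 60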;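 further: rat C6 glioma line stably carrying human EP2 under a CMV promoter; the protocol text gives 20 µM as final concentration; 100% = response of wells given 1 µM PGE2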
# OX1R antag-2 = antagonists of human orexin 1 receptor (OX1R) | O43613 | OX1R-expressing cells, FRET antagonist read-out | inhibition, % at 6.6 µM | actives 1.8% (n = 330,000) | AID 485270; in the data active means inhibition mostly above about 38%, no sharp cut-off; inactive means mostly below about 40%;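 further: 0% = agonist challenge alone and 100% = reference antagonist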
# Numbers without * were called inactive; / = not tested or not shown; ! = repeats disagree.
SMILES,GPR7 antag,EP2 antag,CHO parental Ca,OX1R antag-1,EP2 mod,OX1R antag-2
CC(=O)N1CCN(C(=O)c2ccc(S(=O)(=O)Nc3ccccc3Cl)cc2)CC1,/,/,-11,0,/,9
Cc1ccc(S(=O)(=O)N2CCOCC2)cc1NC(=O)CN1CCN(C)CC1,/,/,4,0,/,0
Cc1cccc(C)c1OCC(=O)Nc1cccc(S(=O)(=O)N2CCCC2)c1,/,/,-15,-37,/,5
O=C(Nc1ccc2cccnc2c1)c1ccc(Br)cc1,-10,/,-13,2,/,30*
COC(=O)c1ccc(NC(=O)CSc2nnc(-c3cccs3)n2C)cc1,/,4,/,/,-17,/
CC(=O)Nc1cccc(OCc2cnc(Cl)s2)c1,20*,6,7,-9,-22,2
CC1(C)CC(=O)c2cnc(NC(=O)CSC(=S)N3CCCCC3)nc2C1,-10,11,-10,-9,23,3
Cc1cc(-c2cncnc2C2CCN(C(=O)CCc3ccco3)CC2)on1,/,/,/,/,0,/
Cc1ccc(S(=O)(=O)N(C)C)cc1NC(=S)Nc1cccc2ccccc12,46*,/,-22,-13,/,49
COP(=O)(OC)c1nc(-c2ccccc2)oc1NCc1ccccc1,13,4,-9,0,44,26
CSc1cccc(NC(=O)CN(C)S(=O)(=O)c2ccccc2)c1,-16,11,-14,7,-72,50*
Cc1cc(N2CCCC2)ccc1/C=C1/C(=O)N(C)C(=S)N1C,-7,1,13,16,30,11
Cc1ccccc1NC(=O)CCS(=O)(=O)c1cccc2nonc12,-5,/,-3,-14,/,55*
CSc1ccc(CCNC(=O)CCc2nnc3ccc(N4CCCC4)nn23)cc1,1,/,0,-18,/,19
CC(=O)Nc1cccc(NC(=O)CSc2ncc(-c3ccc(Cl)cc3)n2Cc2ccco2)c1,37*,41*,61*,73*,-8,82*
COCCn1c(-c2ccc(Cl)cc2)cnc1SCC(=O)NCc1cccs1,20*,11,-13,-20,25,13
CSC1=NC(=O)/C(=C/c2ccc(SC)cc2)S1,-11,11,-11,-18,-68,39*
CC1=C(C#N)C(c2ccccc2O)C(C#N)=C(C)N1,0,11,-4,2,22,12
COC(=O)c1ccc(/C=C/c2ccc3cccc(OC)c3n2)cc1,-14,14,-22,-38,-1,34
COc1ccc(C(=O)NC(=S)NNC(=O)c2ccc(C)cc2)cc1,/,/,49*,59*,/,5
Cc1ccccc1C(=O)N1CCN(c2ccc(NC(=O)c3ccc([N+](=O)[O-])o3)cc2)CC1,-2,130*,15,3,-154,23
CC(C)C(NS(=O)(=O)c1cccc2nsnc12)C(=O)NC1CCCCC1 (stereo unspecified),1,/,-11,0,/,75*
O=C(COc1ccc(OCc2ccccc2)cc1)NC1CCOC1=O (stereo unspecified),7,13,38*,-2,12,28
CC(C)(C)OC(=O)N1CC=C2C(C#N)=C(N)C(C#N)(C#N)C(c3ccc4c(c3)OCO4)C2C1 (stereo unspecified),/,40*,/,/,15,/
CCOC(=O)C1=NN(c2ccccc2)C2(S1)SC(C(C)=O)=C(C)N2c1ccccc1 (stereo unspecified),-7,2,-10,-25,63*,9
SMILES,GPR7 antag,EP2 antag,CHO parental Ca,OX1R antag-1,EP2 mod,OX1R antag-2
COC(=O)CCN(C(=O)c1cc([N+](=O)[O-])cc([N+](=O)[O-])c1)c1ccccn1,-9,10,1,-17,-5,66*
O=C(NCCc1ccccc1)C(c1cccs1)N(C(=O)c1csnn1)C1CC1 (stereo unspecified),0,4,-11,-33,3,16
CCCCOC(=O)CSCC(=O)N1N=C(c2cccs2)CC1c1ccc(F)cc1 (stereo unspecified),0,50*,29*,-13,37,3
Cc1ncsc1CCOC(=O)c1cccnc1,-12,/,0,-2,11,9
COc1ccc(CCNC(=O)COc2ccc3c(C)cc(=O)oc3c2)cc1OC,0,11,-2,-15,-54,26
Cc1ccc(-c2cc(C(=O)N3N=C(C(F)F)CC3(O)C(F)F)c3ccccc3n2)cc1C (stereo unspecified),-14,3,45*,10,-24,26
O=C(CS(=O)(=O)c1ccc(F)cc1)N1CCN(c2ccccc2)CC1,/,/,-15,-17,/,10
CCCCCCCCCCCCCCCC[n+]1cccc2ccccc21,11,14,89*,63*,-11,30
N=c1c(S(=O)(=O)c2ccccc2)cc2c(=O)n3ccccc3nc2n1CCCN1CCOCC1,-4,/,-12,-17,/,46*
O=C(N/N=C/c1ccc([N+](=O)[O-])o1)C1CCCC1,-11,/,8,-16,/,91*
CCN(CC)C(=O)CN1C(=O)c2cccc3cccc(c23)C1=O,-1,13,1,-14,-23,69*
Nc1c(S(=O)(=O)O)cc(S(=O)(=O)O)c2ccc(N=Nc3ccccc3)c(O)c12,/,52*,/,/,1,/
COc1ccc(C/C(N)=N/OC(C)=O)cc1OC,-7,12,0,-6,14,6
CSc1nc2sc3c(c2c2nncn12)CCC3,-7,9,-8,-21,27,26
NC(=O)c1c(NC(=O)c2ccc3ccccc3c2)sc2c1CCC2,/,16,/,/,-98,/
COC(=O)c1cccc(-n2c(=O)n(Cc3ccccc3)c(=O)c3[nH]cnc32)c1C,-12,/,-8,-19,/,-2
CC(=O)Nc1ccc2nc3c(=O)n(C)c(=O)n(C)c3nc2c1,-7,17,-7,3,-6,60*
Cc1ccc(S(=O)(=O)Nc2ccc(NC(=O)c3c(F)c(F)c(F)c(F)c3F)cc2)cc1,78*,27,44*,69*,-75,-6
CC(C)c1ccc(C(=O)CC2(O)C(=O)N(CN3CCOCC3)c3ccccc32)cc1 (stereo unspecified),-9,11,-19,-3,1,19
COc1ccc(C2C(C(C)=O)=C(O)C(=O)N2c2ccc(F)cc2)cc1 (stereo unspecified),-19,/,3,6,/,-10
CCN1CCCC1CNS(=O)(=O)c1c(C)cc(C)cc1C (stereo unspecified),4,/,-6,-30,/,5
Nc1ccc(N(S(=O)(=O)c2ccccc2)S(=O)(=O)c2ccccc2)c(Cl)c1,/,44*,/,/,-15,/
CNC(=O)Nc1cccc(-c2ccnc(C)n2)c1,13,6,10,-5,14,0
Cc1ccc(C)n1-c1nccc(-c2cccs2)n1,8,/,-11,-8,39,19
O=C1Nc2ccc(Br)cc2C1(O)c1ccccc1 (stereo unspecified),-6,/,-11,-7,/,-3
O=S(=O)(c1ccccc1)N1CCC(O)(CSc2ccc(F)cc2)CC1,18*,2,-6,5,-50,33

# Bioassay records from PubChem BioAssay.
